Experimental data reported in ChEMBL document CHEMBL2021854, “2-Aminopyrimidine based 4-aminoquinoline anti-plasmodial agents. Synthesis, biological activity, structure-activity relationship and mode of action studies” (Eur J Med Chem, 2012).

Key:
[1] = test system: Plasmodium falciparum; experiment: Antiplasmodial activity chloroquine-sensitive Plasmodium falciparum 3D7 infected in human A+ erythrocytes assessed as inhibition of [3H]-hypoxanthine incorporation after 24 hrs by scintillation counting; format: functional, organism-based
[2] = test system: Plasmodium falciparum; experiment: Antiplasmodial activity chloroquine-resistant Plasmodium falciparum K1 infected in human A+ erythrocytes assessed as inhibition of [3H]-hypoxanthine incorporation after 24 hrs by scintillation counting; format: functional, organism-based
[3] = test system: Plasmodium falciparum; experiment: Resistant factor, ratio of IC50 for chloroquine-resistant Plasmodium falciparum K1 to IC50 for chloroquine-sensitive Plasmodium falciparum 3D7; format: functional
Procedure, shortened: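 Resistance factor computed as IC50 against K1 divided by IC50 against 3D7, both from the [3H]hypoxanthine incorporation assay.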

[4] = test system: MDCK; experiment: Cytotoxicity against MDCK cells assessed as cell viability by colorimetric formazan-based MTS assay; parameters: species or system Canis lupus familiaris; settings: dog, mdck
Procedure, shortened: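 Cytotoxicity on MDCK cells; 50% cytotoxic concentration from cell viability measured by colorimetric formazan-based MTS assay.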

[5] = Cytotoxicity against MDCK cells assessed as minimum compound concentration required to causes microscopically detectable alteration of normal cell morphology; format: cell-based, Canis lupus familiaris; settings: dog
Procedure, shortened: (§1)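 Confluent, non-proliferating cell cultures were exposed to the compounds. The endpoint was the minimum concentration producing a microscopically detectable alteration of normal cell morphology.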

[6] = Selectivity index, ratio of CC50 for MDCK cells to IC50 for chloroquine-resistant Plasmodium falciparum K1; format: functional
Procedure, shortened: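 Selectivity index computed as MTS-based CC50 on MDCK cells divided by IC50 against P. falciparum K1.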

[7] = Cytotoxicity against african green monkey Vero cells assessed as minimum compound concentration required to causes microscopically detectable alteration of normal cell morphology; format: cell-based; settings: chlorocebus sabaeus; procedure, shortened: as §1
[8] = test system: Human respirovirus 3; experiment: Antiviral activity against Parainfluenza-3 virus infected in african green monkey Vero cells assessed as inhibition of virus-induced cytopathogenicity after 4 days; format: functional, organism-based; settings: Human respirovirus 3, Vero, 96 h
Procedure, shortened: (§2)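 Confluent HEL, Vero or HeLa monolayers were inoculated with 100 CCID50 of virus in the presence of varying concentrations of compound. Cytopathicity was scored when it reached completion in untreated, virus-infected control cultures.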

[9] = test system: Mammalian orthoreovirus 1; experiment: Antiviral activity against Reovirus-1 infected in african green monkey Vero cells assessed as inhibition of virus-induced cytopathogenicity after 4 days; format: functional, organism-based; settings: Mammalian orthoreovirus 1, Vero, 96 h; procedure, shortened: as §2
[10] = test system: Sindbis virus; experiment: Antiviral activity against Sindbis virus infected in african green monkey Vero cells assessed as inhibition of virus-induced cytopathogenicity after 4 days; format: functional, organism-based; settings: 96 h; procedure, shortened: as §2
[11] = test system: Coxsackievirus B4; experiment: Antiviral activity against Coxsackie virus B4 infected in african green monkey Vero cells assessed as inhibition of virus-induced cytopathogenicity after 4 days; format: functional, organism-based; settings: Enterovirus B, 96 h; procedure, shortened: as §2
[12] = test system: Punta Toro virus; experiment: Antiviral activity against Punta Toro virus infected in african green monkey Vero cells assessed as inhibition of virus-induced cytopathogenicity after 4 days; format: functional, organism-based; settings: 96 h; procedure, shortened: as §2
[13] = test system: Human alphaherpesvirus 1; experiment: Antiviral activity against HSV1 KOS infected in HEL cells assessed as inhibition of virus-induced cytopathogenicity after 4 days; format: functional, organism-based; settings: Human alphaherpesvirus 1, KOS, 96 h
Procedure, shortened: (§3)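 Confluent HEL or HeLa monolayers infected with 100 CCID50 of virus in the presence of varying compound concentrations.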

[14] = test system: Human alphaherpesvirus 2; experiment: Antiviral activity against HSV2 G infected in HEL cells assessed as inhibition of virus-induced cytopathogenicity after 4 days; format: functional, organism-based; settings: Human alphaherpesvirus 2, strain G, 96 h; procedure, shortened: as §2
[15] = test system: Vesicular stomatitis virus; experiment: Antiviral activity against Vesicular stomatitis virus infected in HEL cells assessed as inhibition of virus-induced cytopathogenicity after 4 days; format: functional, organism-based; settings: 96 h; procedure, shortened: as §3
[16] = test system: Human alphaherpesvirus 1; experiment: Antiviral activity against thymidine kinase-deficient acyclovir-resistant HSV1 KOS infected in HEL cells assessed as inhibition of virus-induced cytopathogenicity after 4 days; format: functional, organism-based; settings: Human alphaherpesvirus 1, KOS, 96 h; procedure, shortened: as §3
[17] = Cytotoxicity against human HEL cells assessed as minimum compound concentration required to causes microscopically detectable alteration of normal cell morphology; format: cell-based; procedure, shortened: as §1
[18] = Cytotoxicity against human HeLa cells assessed as minimum compound concentration required to causes microscopically detectable alteration of normal cell morphology; format: cell-based; procedure, shortened: as §1
[19] = test system: Vesicular stomatitis virus; experiment: Antiviral activity against Vesicular stomatitis virus infected in HeLa cells assessed as inhibition of virus-induced cytopathogenicity after 4 days; format: functional, organism-based; settings: 96 h; procedure, shortened: as §3
[20] = test system: Coxsackievirus B4; experiment: Antiviral activity against Coxsackie virus B4 infected in human HeLa cells assessed as inhibition of virus-induced cytopathogenicity after 4 days; format: functional, organism-based; settings: Enterovirus B, 96 h; procedure, shortened: as §2
[21] = test system: Respiratory syncytial virus; experiment: Antiviral activity against Respiratory syncytial virus infected in human HeLa cells assessed as inhibition of virus-induced cytopathogenicity after 4 days; format: functional, organism-based; settings: 96 h; procedure, shortened: as §2
[22] = test system: Influenza A virus; experiment: Antiviral activity against Influenza A virus H1N1 infected in MDCK cells assessed as reduction visual scoring of virus-induced cytopathogenicity after 4 days; format: functional, organism-based; settings: 96 h
Procedure, shortened: (§4)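 MDCK monolayers infected with 100 CCID50 of influenza A (H1N1 or H3N2) or influenza B, with varying compound concentrations. Cytopathicity read when untreated infected controls reached complete CPE.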

[23] = test system: Influenza A virus; experiment: Antiviral activity against Influenza A virus H3N2 infected in MDCK cells assessed as reduction visual scoring of virus-induced cytopathogenicity after 4 days; format: functional, organism-based; settings: 96 h; procedure, shortened: as §4
[24] = test system: Influenza B virus; experiment: Antiviral activity against Influenza B virus infected in MDCK cells assessed as reduction visual scoring of virus-induced cytopathogenicity after 4 days; format: functional, organism-based; settings: 96 h; procedure, shortened: as §4
[25] = test system: Influenza A virus; experiment: Antiviral activity against Influenza A virus H1N1 infected in MDCK cells assessed as inhibition of virus-induced cytopathogenicity after 4 days by colorimetric formazan-based MTS assay; format: functional, organism-based; settings: 96 h
[26] = test system: Influenza A virus; experiment: Antiviral activity against Influenza A virus H3N2 infected in MDCK cells assessed as inhibition of virus-induced cytopathogenicity after 4 days by colorimetric formazan-based MTS assay; format: functional, organism-based; settings: 96 h
[27] = test system: Influenza B virus; experiment: Antiviral activity against Influenza B virus infected in MDCK cells assessed as inhibition of virus-induced cytopathogenicity after 4 days by colorimetric formazan-based MTS assay; format: functional, organism-based; settings: 96 h
[28] = test system: Human betaherpesvirus 5; experiment: Antiviral activity against Cytomegalovirus AD-169 infected in HEL cells assessed as inhibition of virus plaque formation after 4 days; format: functional, organism-based; settings: Human betaherpesvirus 5, AD169, HEL, 96 h
[29] = test system: Human betaherpesvirus 5; experiment: Antiviral activity against Human cytomegalovirus Davis infected in HEL cells assessed as inhibition of virus plaque formation after 4 days; format: functional, organism-based; settings: Human betaherpesvirus 5, Davis, 96 h
[30] = test system: HeLa; experiment: Cytotoxicity against human HeLa cells assessed as cell viability by colorimetric formazan-based MTS assay
[31] = test system: Human alphaherpesvirus 3; experiment: Antiviral activity against […] expressing thymidine kinase infected in HEL cells assessed as reduction of virus plaque formation after 4 days; format: functional, cell-based; settings: Human alphaherpesvirus 3, strain Oka vaccine, 96 h
[32] = test system: Human alphaherpesvirus 3; experiment: Antiviral activity against thymidine kinase-deficient […] infected in HEL cells assessed as reduction of virus plaque formation after 4 days; format: functional, organism-based; settings: Human alphaherpesvirus 3, 07-1, HEL, 96 h
[33] = Cytotoxicity against cat CRFK cells assessed as cell viability by colorimetric formazan-based MTS assay; parameters: species or system Felis catus; settings: crfk
[34] = test system: Feline infectious peritonitis virus; experiment: Antiviral activity against FIPV infected in cat CRFK cells assessed as inhibition of virus-induced cytopathic effect after 4 days by colorimetric formazan-based MTS assay; format: functional, cell-based; settings: Alphacoronavirus 1, CRFK, 96 h
[35] = test system: Felid alphaherpesvirus 1; experiment: Antiviral activity against Feline herpesvirus infected in cat CRFK cells assessed as inhibition of virus-induced cytopathic effect after 4 days by colorimetric formazan-based MTS assay; format: functional, organism-based; settings: Felid alphaherpesvirus 1, CRFK, 96 h
[36] = test system: Human immunodeficiency virus 1; experiment: Antiviral activity against HIV1 infected in human CEM cells assessed as inhibition of virus-induced cytopathic effect after 4 days; format: functional, organism-based; settings: Human immunodeficiency virus 1, CCRF-CEM, 96 h
Procedure, shortened: (§5)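 CEM T-lymphocytes (~3 × 10^5 cells/ml) were infected with HIV-1 IIIB or HIV-2 ROD at ~100 CCID50, then immediately plated with a range of compound concentrations. Giant cell formation was scored microscopically after 4 days at 37 °C. Cytostatic activity was tested in parallel in uninfected CEM cells.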

[37] = test system: Human immunodeficiency virus 2; experiment: Antiviral activity against HIV2 infected in human CEM cells assessed as inhibition of virus-induced cytopathic effect after 4 days; format: functional, organism-based; settings: Human immunodeficiency virus 2, CCRF-CEM, 96 h; procedure, shortened: as §5
[38] = Inhibition of beta-hematin formation assessed as Ferriprotoporphyrin IX biomineralisation at 1 mg/ml after 24 hrs; format: functional
Procedure, shortened: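 Hemin chloride (0.5 mg/ml in DMSO) mixed with 0.5 M sodium acetate buffer pH 4.4 and drug or solvent control, incubated 37 °C for 24 h. Pellet washed with DMSO to remove unreacted hemin, dissolved in 0.1 N NaOH, absorbance read at 405 nm; percent inhibition relative to control. Highest concentration tested 1 mg/ml.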

Row | SMILES | IC50 [1] [µM] | IC50 [2] [µM] | Ratio IC50 [3] | CC50 [4] [µM] | MCC [5] [nM] | Ratio CC50/IC50 [6] | MCC [7] [µM] | EC50 [8] [µM] | EC50 [9] [µM] | EC50 [10] [µM] | EC50 [11] [µM] | EC50 [12] [µM] | EC50 [13] [µM] | EC50 [14] [µM] | EC50 [15] [µM] | EC50 [16] [µM] | MCC [17] [µM] | MCC [18] [µM] | EC50 [19] [µM] | EC50 [20] [µM] | other results
1 | Cc1nc(NCCCNc2ccnc3cc(Cl)ccc23)nc(-c2cccc([N+](=O)[O-])c2)c1C(=O)OC(C)C | 0.599 | 0.231 | 0.385 | 0.5 | 800 | 2.1 | 100 | > 20 | > 20 | > 20 | > 20 | > 20 | > 4 | > 4 | > 4 | > 4 | 20 | 20 | > 4 | > 4 | EC50 [21]: > 4 µM; EC50 [22]: > 0.16 µM; EC50 [23]: > 0.16 µM; EC50 [24]: > 0.16 µM; EC50 [25]: > 0.16 µM; EC50 [26]: > 0.16 µM; EC50 [27]: > 0.16 µM; EC50 [28]: > 4 µM; EC50 [29]: > 4 µM; CC50 [30]: 1.04 µM; EC50 [31]: 4 µM; EC50 [32]: > 4 µM; CC50 [33]: 7.7 µM; EC50 [34]: > 4 µM; EC50 [35]: > 4 µM; EC50 [36]: > 2 µM; EC50 [37]: > 10 µM; inhibition [38]: 79%
2 | Cc1nc(NCCNc2ccnc3cc(Cl)ccc23)nc(-c2ccccc2[N+](=O)[O-])c1C(=O)OC(C)C | 0.173 | 0.096 | 0.5555 | 2.2 | ≥ 800 | 22.9 | 100 | > 20 | > 20 | > 20 | > 20 | > 20 | > 20 | > 100 | > 20 | > 20 | 100 | > 100 | > 100 | > 100 | EC50 [21]: > 100 µM; EC50 [22]: > 0.8 µM; EC50 [23]: > 0.8 µM; EC50 [24]: > 0.8 µM; EC50 [25]: > 0.8 µM; EC50 [26]: > 0.8 µM; EC50 [27]: > 0.8 µM; EC50 [28]: > 20 µM; EC50 [29]: > 20 µM; CC50 [30]: 24.4 µM; EC50 [31]: > 20 µM; EC50 [32]: > 20 µM; CC50 [33]: > 100 µM; EC50 [34]: > 100 µM; EC50 [35]: > 100 µM; EC50 [36]: > 10 µM; EC50 [37]: > 2 µM
